Hits are enriched below; roughly 2.2% of the tested compounds scored in any of these assays.
FID counter – fluorescent intercalator displacement, NS3 helicase counter-screen | AID 1845 | DNA fluorescent intercalator displacement, fluorescence | hit rate 0.17% among 290,000 | inhibition, % at 7.9 µM; in the data active = inhibition above about 37%;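 note: 0% = vehicle and 100% = reference compound; higher means more ethidium bromide displaced from hairpin DNA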
DAGLB inhibitor – blocks human DAGLB lipase activity; hit rate 0.059% among 340,000; AID 504411; HEK293T DAGLB membrane lysate, EnzChek fluorogenic substrate; inhibition, % at 5.17 µM; Q8NCG7; in the data active = inhibition above about 34%;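 note: 0% = enzyme with vehicle and 100% = wells lacking enzyme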
Target sequence (Q8NCG7 whole entry, looked up): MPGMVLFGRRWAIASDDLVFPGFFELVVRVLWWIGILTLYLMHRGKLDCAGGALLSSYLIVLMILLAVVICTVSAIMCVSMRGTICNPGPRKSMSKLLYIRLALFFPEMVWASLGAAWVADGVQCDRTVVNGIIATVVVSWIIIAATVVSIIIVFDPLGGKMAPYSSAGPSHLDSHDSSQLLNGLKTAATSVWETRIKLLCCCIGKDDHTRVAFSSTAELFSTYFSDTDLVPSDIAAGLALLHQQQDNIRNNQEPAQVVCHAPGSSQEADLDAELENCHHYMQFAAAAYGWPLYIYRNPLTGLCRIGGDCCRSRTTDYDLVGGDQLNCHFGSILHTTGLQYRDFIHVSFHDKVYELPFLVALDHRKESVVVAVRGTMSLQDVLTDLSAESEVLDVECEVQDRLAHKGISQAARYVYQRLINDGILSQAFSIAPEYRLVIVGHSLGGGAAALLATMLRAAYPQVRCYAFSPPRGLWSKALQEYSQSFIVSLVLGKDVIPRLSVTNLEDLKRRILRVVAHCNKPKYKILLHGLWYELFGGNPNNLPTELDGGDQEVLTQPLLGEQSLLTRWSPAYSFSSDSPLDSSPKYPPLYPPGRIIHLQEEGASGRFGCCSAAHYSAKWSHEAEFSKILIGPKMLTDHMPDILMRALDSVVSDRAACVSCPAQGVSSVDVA
GRK2 aptamer HTS – blocks RNA aptamer binding to human GRK2. P25098. bead flow cytometry, FAM-aptamer displacement from GRK2. AID 488847. hit rate 0.59% among 330,000. inhibition of aptamer binding, % at 10 µM;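 active = inhibition of aptamer binding above 40%, roughly 3 SD of noise, on plates passing a quality check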;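 note: median bead fluorescence of bound FAM aptamer so fluorescent compounds give negative values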
HCV core dimer – HCV core protein dimerization inhibition. AID 1899. hit rate 0.33% among 300,000. TR-FRET GST/Flag-core106 dimerization, 1536-well. inhibition, % at 5 µM;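 active = inhibition above the mean of all tested compounds plus 3 SD, set per screening campaign, cut at about 45% in these data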
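assay system = GST-tagged and Flag-tagged HCV core protein residues 1-106 | controls = unlabelled core106 and no-GST-core106 wells | incubation = compound-protein-antibody incubation 4 h at 22.5 °C | probe or stimulus = Eu donor and XL665 acceptor anti-tag antibodies | read-out = % inhibition based on acceptor/donor emission ratio | signal = TR-FRET 671 and 617 nm emission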
GPR7 antagonist – blocks human GPR7 receptor signaling | P48145 | GPR7-expressing cells, fluorescence antagonist assay | inhibition, % at 4.4 µM | hit rate 1.1% among 290,000 | AID 1861; in the data active = inhibition above about 16%, passing the limit was not always enough;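 note: cells stimulated with the agonist NPW; 0% = agonist with vehicle and 100% = vehicle without agonist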
HCV NS3 hel inh – HCV NS3 helicase inhibition. inhibition, % at 10.9 µM. AID 1800. hit rate 0.56% among 290,000. NS3 helicase DNA unwinding, Cy5 molecular beacon fluorescence;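 active = inhibition above the mean of all tested compounds plus 3 SD, set per campaign, cut at about 35% in these data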;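 note: 0% = DMSO wells and 100% = thioflavine S control wells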
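System: HCV NS3 helicase fragment; control set: DMSO and thioflavine S; technique: Cy5 fluorescence at 0 and 60 min, beacon hairpin quenching; reagent: beacon DNA duplex substrate plus ATP; replicates: singlicate; schedule: 1 h reaction at 25 °C, ATP-initiated; medium: MOPS buffer pH 6.5 with MgCl2, DTT, Tween20, BSA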
Active calls of the source: *.

Screening O=C1NC(=O)C(=C/C=C/c2coc3ccc(Br)cc3c2=O)C(=O)N1 returned FID counter -12.2, GRK2 aptamer HTS 6.0, HCV core dimer 4.1, GPR7 antagonist -5.7 and HCV NS3 hel inh 48.0*.
CCCCn1c(N)c(C(=O)NCCN2CCOCC2)c2nc3ccccc3nc21 was read as FID counter -10.9, DAGLB inhibitor 2.6, GRK2 aptamer HTS 0.0, HCV core dimer 0.9, GPR7 antagonist 8.2 and HCV NS3 hel inh 0.0.
Screening Cc1cc(C(=O)OCC(=O)Nc2ccc(F)cc2F)c(C)n1C1CC1 returned DAGLB inhibitor -9.2 and GRK2 aptamer HTS 2.0.
For O=C1NC(=O)C(=Cc2coc3ccccc3c2=O)C(=O)N1 the results were FID counter -5.8, DAGLB inhibitor -0.9, GRK2 aptamer HTS 5.0, HCV core dimer 1.0, GPR7 antagonist -1.3 and HCV NS3 hel inh -7.1.
`C=C1C(=O)O[C@@H]2C[C@@H](C)[C@H]3C=CC(=O)[C@]3(O)C[C@@H]12` gave DAGLB inhibitor -1.8, GRK2 aptamer HTS 0.0 and HCV core dimer 46.6*.
Screening CCS(=O)(=O)CCSP(=O)(OC)OC returned DAGLB inhibitor -0.6.
CCCCn1c(NC(=O)c2ccc(Br)o2)c(C(=O)OCC)c2nc3ccccc3nc21 was read as FID counter -18.5, DAGLB inhibitor -2.2, GRK2 aptamer HTS 78.0*, HCV core dimer -0.6, GPR7 antagonist 8.1 and HCV NS3 hel inh 15.4.
For CC[N+](C)(CC)CCCCOc1ccc2c(c1)C(=O)c1cc(OCCCC[N+](C)(CC)CC)ccc1-2 the results were FID counter 87.8*, DAGLB inhibitor 1.4, GRK2 aptamer HTS 2.0, HCV core dimer -6.9, GPR7 antagonist -12.5 and HCV NS3 hel inh -8.9.
Screening Cc1ccc(-n2c(CNCc3ccc(F)cc3)nc3ccccc3c2=O)cc1 returned FID counter -7.0, DAGLB inhibitor -2.5, GRK2 aptamer HTS 0.0, GPR7 antagonist -19.5 and HCV NS3 hel inh -6.4.
Screening CN1CCC(N(C)c2nc(-c3ccc([N+](=O)[O-])cc3)nc3ccccc23)CC1 returned FID counter 45.9*, DAGLB inhibitor 0.3, GPR7 antagonist 24.0 and HCV NS3 hel inh -78.1.
Screening CCOc1ccc(-c2c(C)n(-c3ccc(OCC)cc3)c3[n+]2CCCCC3)cc1 returned FID counter 23.1, DAGLB inhibitor 0.6, GRK2 aptamer HTS 2.0, HCV core dimer -3.4, GPR7 antagonist 45.9* and HCV NS3 hel inh -47.4.
O=c1c2cc(Br)ccc2[nH]c(=S)n1-c1ccccc1 was read as FID counter 9.2, DAGLB inhibitor 3.2, GRK2 aptamer HTS 1.0, HCV core dimer -1.3, GPR7 antagonist 28.7* and HCV NS3 hel inh 1.1.
CC(=O)O/C(=C1\CC2C3CC=C4CC(OC(C)=O)CCC4(C)C3CCC2(C)C1=O)C(F)(F)F (stereo not given) was read as DAGLB inhibitor 6.6.
For Cc1ccc(N=C(N(C)C)P(=O)(N(C)C)N(C)C)cc1 the results were FID counter 55.9*, DAGLB inhibitor -0.7, GRK2 aptamer HTS 0.0, HCV core dimer -6.5, GPR7 antagonist -2.4 and HCV NS3 hel inh -16.1.
For Cc1ccc2c(c1Cl)NC(C(=O)O)C1CC(Sc3ccccc3[N+](=O)[O-])C(Cl)C21 (stereo not given) the results were FID counter -5.2, DAGLB inhibitor 13.8, GRK2 aptamer HTS 7.0, HCV core dimer 66.3*, GPR7 antagonist -1.1 and HCV NS3 hel inh 13.5.
COc1ccccc1CN1CCN(C(=O)COc2cccc(C)c2)CC1 was read as FID counter -9.1, DAGLB inhibitor 0.2, GRK2 aptamer HTS 0.0, HCV core dimer -5.6, GPR7 antagonist 14.5* and HCV NS3 hel inh 0.8.
Screening CCCCNS(=O)(=O)c1ccc(OCC(=O)N2CCN(Cc3ccc4c(c3)OCO4)CC2)cc1 returned FID counter -13.8, DAGLB inhibitor 1.9, GRK2 aptamer HTS 0.0, HCV core dimer -13.4, GPR7 antagonist 3.8 and HCV NS3 hel inh 8.2.
COC(=O)C[C@]1(C(=O)OC)CN(C#N)N(c2ccc(Cl)cc2)C12c1ccccc1-c1ccccc12 was read as FID counter -36.1, DAGLB inhibitor 21.2, GRK2 aptamer HTS 0.0, HCV core dimer 42.1, GPR7 antagonist 24.0* and HCV NS3 hel inh -17.3.
`CCN(CC)C(=O)c1ccc(NC(=O)C2=C(C)OCCS2)cc1` gave FID counter -13.1, DAGLB inhibitor -2.0, GRK2 aptamer HTS 1.0, HCV core dimer 6.3, GPR7 antagonist 6.6 and HCV NS3 hel inh -1.0.
For O=c1ccc2cc3ccoc3c(O)c2o1 the results were DAGLB inhibitor -0.2 and GRK2 aptamer HTS 0.0.
`CCCCCOc1ccc(C)cc1CN(CCCl)CCCl` gave FID counter 22.9, GRK2 aptamer HTS 0.0, HCV core dimer 2.2, GPR7 antagonist 30.1* and HCV NS3 hel inh 0.3.
CCOc1ccc([N+](=O)[O-])cc1CNCCc1ccccc1 was read as FID counter 12.9, DAGLB inhibitor -1.6, GRK2 aptamer HTS 0.0, HCV core dimer -3.7, GPR7 antagonist 44.1* and HCV NS3 hel inh -5.4.
Screening CCC(C)N1C(=O)/C(=C/c2ccc3c(c2)CCN3CCCCl)C(=O)NC1=S (stereo not given) returned FID counter -12.1, DAGLB inhibitor 17.3, GRK2 aptamer HTS 2.0, HCV core dimer 71.5*, GPR7 antagonist -0.7 and HCV NS3 hel inh 22.1.
`Cc1cccc(N2C(=O)NC(=O)/C(=C\c3ccc4c(c3)CCCN4Cc3ccccc3)C2=O)c1` gave FID counter -17.9, DAGLB inhibitor 5.6, GRK2 aptamer HTS 0.0, HCV core dimer 21.4, GPR7 antagonist 1.6 and HCV NS3 hel inh 7.0.
COc1ccc2c(c1O)C13CCN(C)C(C2)C1CCC(=O)C3 (stereo not given) was read as GRK2 aptamer HTS 0.0 and HCV core dimer -0.7.
Screening CC(CCN1CC1)=NNC(=O)Nc1cccc2ccccc12 returned DAGLB inhibitor -1.4.
For N[C@@H]1C[C@H]1c1ccccc1 the results were DAGLB inhibitor -0.9, GRK2 aptamer HTS 0.0 and HCV core dimer -6.5.
For O=c1c2ccccc2[nH]c(=S)n1-c1ccc(Br)cc1 the results were FID counter -4.7, DAGLB inhibitor -2.5, GRK2 aptamer HTS 0.0, HCV core dimer 3.8, GPR7 antagonist -6.9 and HCV NS3 hel inh -8.9.
COC(=O)C1=C(c2ccc3ccccc3c2)C[C@@H]2CC[C@H]1N2C(=O)NCCNC(C)=O was read as DAGLB inhibitor 0.8 and GRK2 aptamer HTS 0.0.
CCOc1ccc(-n2c(-c3ccoc3)nc3ccccc3c2=O)cc1 was read as FID counter -3.8, DAGLB inhibitor 0.9, GRK2 aptamer HTS 3.0, HCV core dimer -4.3, GPR7 antagonist 4.4 and HCV NS3 hel inh -1.8.
Screening O=NN1CCCCC1 returned DAGLB inhibitor -1.0 and GRK2 aptamer HTS 0.0.
Screening COC(=O)[C@@H]1[C@@H](C(=O)OC)C2(c3ccccc3-c3ccccc32)N(c2ccc(Cl)cc2)N1C#N returned FID counter -16.4, DAGLB inhibitor 16.9, GRK2 aptamer HTS 0.0, HCV core dimer 41.5, GPR7 antagonist 15.8* and HCV NS3 hel inh -2.3.
